HIV Rev-RRE inh: inhibitors of HIV-1 Rev-RRE RNA interaction. P05866. AID 704. Rev peptide-RRE RNA binding, FRET. inhibition, % at 8 µM. 97,000 tested, 0.79% active;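 active means inhibition above the screen-wide mean plus 3 SD, cut at about 35% in these data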
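Test system: Cy5-tagged RRE RNA duplex with fluorescein-tagged Rev peptide | Read-out: % inhibition of FRET ratio versus controls | Probe or stimulus: Labelled Rev peptide | Incubation: 5 min RNA-compound premix plus 15 min binding step, 25 °C | Technique: FRET fluorescence readout | Benchmarks: DMSO low control, neomycin B high control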
PostGolgi ctrl: inhibits growth of the yeast control strain. efflux-deficient yeast background strain, growth absorbance A615, 16 h. inhibition, % at 10 µM. 98,000 tested, 5% active
PLK1 PBD inh: Plk1 (human) PBD binding inhibition; P53350; Plk1 PBD phosphopeptide binding, fluorescence polarization; inhibition, %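 (tested at about 20 µM)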; 97,000 tested, 0.13% active; in the data active means inhibition above about 34%, passing the limit was not always enough
PLK1 inh: inhibitors of human PLK1 kinase. recombinant PLK1 kinase, TR-FRET peptide phosphorylation. inhibition, % at 10 µM. 97,000 tested, 0.53% active;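 active means inhibition of 50% or more in the single-concentration screen; inactive means inhibition below 50%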
EphB4 ephrin blk: antagonists of human EphB4-ephrin-B2 interaction | P54760 | AID 720 | inhibition, % at 7 µM | EphB4 LBD / TNYL-RAW-Alexa532 peptide, fluorescence polarization | 97,000 tested, 0.15% active;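 active means inhibition above the screen-wide mean inhibition plus 3 SD, cut at about 15% in these data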
Target sequence (P54760 whole entry, looked up, the tested form may be a part): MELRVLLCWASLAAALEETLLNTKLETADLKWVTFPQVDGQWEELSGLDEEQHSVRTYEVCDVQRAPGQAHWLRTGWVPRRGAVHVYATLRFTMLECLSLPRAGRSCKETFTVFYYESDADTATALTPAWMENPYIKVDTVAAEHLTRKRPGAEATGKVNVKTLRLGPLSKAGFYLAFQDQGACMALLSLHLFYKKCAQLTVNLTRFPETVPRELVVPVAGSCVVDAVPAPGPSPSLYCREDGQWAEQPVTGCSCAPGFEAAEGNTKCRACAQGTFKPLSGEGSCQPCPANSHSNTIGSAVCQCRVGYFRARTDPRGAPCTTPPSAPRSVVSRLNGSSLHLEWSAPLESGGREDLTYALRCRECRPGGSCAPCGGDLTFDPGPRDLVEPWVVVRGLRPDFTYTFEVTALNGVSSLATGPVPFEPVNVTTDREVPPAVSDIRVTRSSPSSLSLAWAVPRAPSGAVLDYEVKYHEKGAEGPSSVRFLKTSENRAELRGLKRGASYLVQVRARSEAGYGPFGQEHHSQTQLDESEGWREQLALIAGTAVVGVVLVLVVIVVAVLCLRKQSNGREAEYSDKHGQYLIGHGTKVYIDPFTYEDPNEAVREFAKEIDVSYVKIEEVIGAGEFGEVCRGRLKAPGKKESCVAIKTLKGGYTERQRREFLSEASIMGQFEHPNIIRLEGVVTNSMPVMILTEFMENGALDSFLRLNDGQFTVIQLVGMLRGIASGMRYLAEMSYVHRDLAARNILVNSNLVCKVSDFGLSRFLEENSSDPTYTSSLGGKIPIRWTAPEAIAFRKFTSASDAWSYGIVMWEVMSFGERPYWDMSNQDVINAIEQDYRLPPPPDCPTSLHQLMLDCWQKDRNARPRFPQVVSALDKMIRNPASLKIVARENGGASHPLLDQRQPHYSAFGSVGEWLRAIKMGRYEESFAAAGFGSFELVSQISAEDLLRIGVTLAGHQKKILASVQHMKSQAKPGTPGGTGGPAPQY
PostGolgi yeast: growth inhibition of a yeast mutant, post-Golgi transport screen. post-Golgi transport phenotypic cell assay. inhibition, % at 10 µM. 98,000 tested, 0.9% active. AID 739;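 further: yeast cells grown in 1536-well plates; yeast grown about 18 h at 30C before absorbance read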
Hits are given with their value; - = inactive; . = no result given; [ ] = another dose, or the depositor's remark. Hits are enriched below; roughly 6.4% of the tested compounds scored in any of these assays. Unless noted, no stated cut-off is given here; in the data, active means inhibition above about 30%; inactive means the rest.

SMILES | HIV Rev-RRE inh | PostGolgi ctrl | PLK1 PBD inh | PLK1 inh | EphB4 ephrin blk | PostGolgi yeast
COCCN(C(=O)CNC(=O)c1ccco1)C(C(=O)NC1CCCCC1)c1cccs1 (centres undefined) | - | . | - | - | - | .
O=C1CC(c2ccccc2)NC(=O)N1 (centres undefined) | . | - | . | . | . | -
CCOC(=O)C(C(=O)OCC)c1cc(Br)c2noc3c2c1C(=O)c1ccccc1-3 | 58.4 | - | - | - | - | -
Cc1ccccc1-c1cc(C(=O)Nc2sc(C(=O)OC(C)C)c(C)c2C#N)c2ccccc2n1 | - | - | - | - | - | -
O=S(=O)(Nc1ccc2c(c1)OCCO2)c1ccc2oc3ccccc3c2c1 | - | 59 | - | - | - | -
O=C(Nc1nc(-c2ccccc2)cs1)C1CCCCN1S(=O)(=O)c1ccc(Cl)cc1 (centres undefined) | - | 57 | - | - | - | -
O=C(/C=C/c1ccc2c(c1)OCO2)N1CCOCC1 | - | - | - | - | - | -
Cc1ccc(OCc2nnc(SCc3nc4ccccc4[nH]3)n2Cc2ccco2)cc1 | - | 32 | - | - | - | -
COc1ccc(Oc2c(-c3ccc(O)cc3O)n[nH]c2C)cc1 | - | - | - | - | - | -
Cc1ccc(N2CCN(S(=O)(=O)c3ccc(F)c(C)c3)CC2)c(C)c1 | - | - | - | - | - | -
COc1ccc(C(=O)Nc2ccc(S(=O)(=O)NCc3ccco3)cc2)cc1OC | - | 33 | - | - | - | -
CCCCS(=O)(=O)/C=C\C=C/S(=O)(=O)CCCC | - | - | - | - | - | 94.1
O=c1c(-c2ccccc2)[n+]([O-])c2ccccc2n1O | - | - | - | - | - | -
CN1CCc2nc(NC(=O)c3cccc(OC(F)F)c3)sc2C1 | 65 | - | - | - | - | -
CS(=O)(=O)N(CC(=O)Nc1cccnc1)c1ccc2c(c1)OCO2 | - | - | - | - | - | -
COc1ccc(N2CCN(C(=O)CCNS(=O)(=O)c3ccc(Br)s3)CC2)cc1 | - | - | - | - | - | 84
CCCn1c2ccccc2c2cc(C(=O)O)ccc21 | - | - | - | - | - | -
Cc1nnc(SCc2cccs2)[nH]c1=O | - | . | - | - | - | .
Cc1nnc(NC(=O)c2c(-c3ccccc3)noc2C)s1 | - | - | - | - | - | -
Cc1c(OCc2ccccc2)c(=O)ccn1Cc1ccc(Cl)cc1 | - | 43.3 | - | - | - | -
CN1/C(=C\C=[N+](C)c2ccccc2)C(C)(C)c2ccccc21 | - | - | - | - | - | -
O=[N+]([O-])c1cc([N+](=O)[O-])c(N2CCCCCC2)cc1NCCO | - | - | - | - | - | -
Cc1cc(C)cc(NC(=O)CN2CCCN(S(=O)(=O)c3ccc(Br)s3)CC2)c1 | - | 42 | - | - | - | -
CC12CC3(C)CC(C)(C1)CC(NC(=O)N1CCCC1)(C2)C3 | - | 32 | - | - | - | -
COc1ccc(NC(=S)NC(NC(=O)c2ccc(Cl)cc2Cl)C(Cl)(Cl)Cl)c([N+](=O)[O-])c1 (centres undefined) | - | - | - | - | - | 68.9
SMILES | HIV Rev-RRE inh | PostGolgi ctrl | PLK1 PBD inh | PLK1 inh | EphB4 ephrin blk | PostGolgi yeast
CCn1cc(C(=O)N2CCCC2)c(=O)c2cc(S(=O)(=O)N3CCOCC3)ccc21 | - | - | - | - | - | -
CC1=CC(C)(C)N2C(=O)C3(SCC(=O)N3c3ccc(F)cc3)c3cc(C)cc1c32 (centres undefined) | - | 50.1 | - | - | - | -
O=S(=O)(Nc1ccc2c(c1)OCCO2)c1cnc[nH]1 | . | - | . | . | . | -
CC(C)N(C(=O)CN1C(=O)NC2(CCCCCC2)C1=O)C(C)C | - | - | - | - | - | -
O=C(CCNS(=O)(=O)c1ccc(Br)s1)N1CCCCC1 | - | - | - | - | - | -
O=C(CSc1nnc(-c2ccccc2O)o1)Oc1ccc(OCc2ccccc2)cc1 | - | - | - | - | - | -
CC(C)Cn1c(=O)c(C(=O)NCc2ccccn2)c(O)c2ccccc21 | . | 30.7 | . | . | . | -
Cc1cc(C)n(-c2cc(N3CCOCC3)nc(-c3ccccc3)n2)n1 | - | 42 | - | - | - | -
Cc1cc(C(=O)Nc2sc3c(c2C#N)CCC3)no1 | - | - | - | - | - | -

From PubChem
